Experimental data as given in ChEMBL document CHEMBL1649109, “Antiparasitic activities and toxicities of individual enantiomers of the 8-aminoquinoline 8-[(4-amino-1-methylbutyl)amino]-6-methoxy-4-methyl-5-[3,4-dichlorophenoxy]quinoline succinate” (Antimicrob Agents Chemother, 2008).
Activity calls are given as the source filed them. No cut-off for these calls is given here.

Key:
Canis familiaris [1] = assay: Toxicity in Beagle dog assessed as increase in methemoglobin level at 1.91 mg/kg/day, po after 8 days; format: organism-based, Canis lupus familiaris; design: route oral; settings: in vivo, 192 h
In short: (§1)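 Beagle dogs, one male and one female per enantiomer, given 0.64 mg/kg/day (0.5 mg/kg base) orally for 4 days. After a 5-week washout the same dogs received 1.91 mg/kg/day for 4 days. Methemoglobin sampled from days −6 to 36. Each dog's values are mean of duplicate determinations.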

Plasmodium berghei [2] = assay: Antimalarial activity Plasmodium berghei KBG-173 infected in Swiss(CD-1) mouse assessed as survival at 2 mg/kg, po treated at day of infection measured on day 30; format: functional, organism-based; design: dose 2 mg/kg
In short: (§2)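 CD-1 mice, 5 weeks old, male or female, groups of five, infected with 5 × 10^4 P. berghei KBG-173 parasitized erythrocytes. One 2 mg/kg oral dose given on a single day, from day −3 to +2 relative to inoculation. Controls untreated. Read-out is increase in mean survival time over controls and number alive at day +30.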

Leishmania donovani [3] = assay: Antileishmanial activity against Leishmania donovani HU3 infected in mouse assessed as inhibition of parasites in liver at 0.4 mg/kg/day, po treated for 5 days administered 7 days postinfection measured after 14 days post-infection; format: functional
In short: (§3)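 L. donovani HU3 amastigotes, 1 × 10^7 given IV to mice. From day 7 post-infection, dosed orally once daily for 5 days in 0.25% methylcellulose-10% ethanol; reference stibogluconate given SC. Mice killed at day 14 post-infection. Parasite burden counted on liver impression smears against untreated controls. ED50 from linear regression, with 95% confidence limits.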

Plasmodium berghei [4] = assay: Antimalarial activity against Plasmodium berghei KBG-173 infected in Swiss(CD-1) mouse assessed as mean survival time at 4 mg/kg/day, po treated for 3 days; format: functional
In short: (§4)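 CD-1 mice, 5 weeks old, male or female, groups of five, infected with 5 × 10^4 P. berghei KBG-173 parasitized erythrocytes. Drug in 0.5% hydroxyethylcellulose/0.1% Tween 80, given orally once daily on days 3, 4 and 5 post-infection. Parasitemia from blood films on day +6. Read-out also includes increase in mean survival time over controls and survivors at day +34.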

Canis familiaris [5] = assay: Toxicity in Beagle dog assessed as increase in methemoglobin level at 1.91 mg/kg/day, po after 2 days; format: organism-based, Canis lupus familiaris; design: route oral; settings: in vivo, 48 h; in short: as §1
Plasmodium berghei [6] = assay: Antimalarial activity Plasmodium berghei KBG-173 infected in Swiss(CD-1) mouse assessed as mean survival time at 2 mg/kg, po treated 2 day postinfection; format: functional; in short: as §2
Plasmodium berghei [7] = assay: Antimalarial activity Plasmodium berghei KBG-173 infected in Swiss(CD-1) mouse assessed as mean survival time at 2 mg/kg, po treated at day of infection; format: functional; in short: as §2
Pneumocystis carinii [8] = assay: Antimicrobial activity against Pneumocystis carinii infected BALB/c mouse at 5 mg/kg/day, po after 21 days administered 4 weeks postinfection by methenamine silver nitrate staining method; format: functional, organism-based
In short: (§5)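 Female BALB/c mice, 6-8 weeks, immunosuppressed with dexamethasone […] in drinking water, then inoculated transtracheally with 10^6 P. carinii. From 4 weeks post-inoculation, drug given in drinking water for 3 weeks, 10 mice/group, intake monitored. Lung impression smears stained with Giemsa or methenamine silver, read blinded. Graded 0-5 on a log scale; group mean ± SE.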

Pneumocystis carinii [9] = assay: Antimicrobial activity against Pneumocystis carinii infected BALB/c mouse at 0.25 mg/kg/day, po after 21 days administered 4 weeks postinfection by methenamine silver nitrate staining method; format: functional, organism-based; in short: as §5
Plasmodium berghei [10] = assay: Antimalarial activity Plasmodium berghei KBG-173 infected in Swiss(CD-1) mouse assessed as mean survival time at 2 mg/kg, po pretreated 2 days before infection; format: functional; in short: as §2
Leishmania donovani [11] = assay: Antileishmanial activity against Leishmania donovani HU3 infected in mouse assessed as inhibition of parasites in liver at 5 mg/kg/day, po treated for 5 days administered 7 days postinfection measured after 14 days post-infection; format: functional; in short: as §3
Plasmodium berghei [12] = assay: Antimalarial activity against Plasmodium berghei KBG-173 infected in Swiss(CD-1) mouse assessed as parasitemia at 1 mg/kg/day, po treated for 3 days measured on day 6
Pneumocystis carinii [13] = assay: Antimicrobial activity against Pneumocystis carinii infected BALB/c mouse at 0.25 mg/kg/day, po after 21 days administered 4 weeks postinfection by Giemsa staining method; format: functional, organism-based; in short: as §5
Plasmodium berghei [14] = assay: Antimalarial activity against Plasmodium berghei KBG-173 infected in Swiss(CD-1) mouse assessed as reduction in parasitemia at 4 mg/kg/day, po treated for 3 days measured on day 6; format: functional; design: scale not given: the % may be the effect or the level left; in short: as §4
Plasmodium berghei [15] = assay: Antimalarial activity Plasmodium berghei KBG-173 infected in Swiss(CD-1) mouse assessed as survival at 2 mg/kg, po treated 2 day postinfection measured on day 30; format: functional, organism-based; design: dose 2 mg/kg; in short: as §2
Plasmodium berghei [16] = assay: Antimalarial activity Plasmodium berghei KBG-173 infected in Swiss(CD-1) mouse assessed as survival at 2 mg/kg, po treated 1 day postinfection measured on day 30; format: functional, organism-based; design: dose 2 mg/kg; in short: as §2
Plasmodium berghei [17] = assay: Antimalarial activity Plasmodium berghei KBG-173 infected in Swiss(CD-1) mouse assessed as mean survival time at 2 mg/kg, po pretreated 3 days before infection; format: functional; in short: as §2
Pneumocystis carinii [18] = assay: Antimicrobial activity against Pneumocystis carinii infected BALB/c mouse at 1 mg/kg/day, po after 21 days administered 4 weeks postinfection by methenamine silver nitrate staining method; format: functional, organism-based; in short: as §5
Plasmodium berghei [19] = assay: Antimalarial activity against Plasmodium berghei KBG-173 infected in Swiss(CD-1) mouse assessed as parasitemia at 0.25 mg/kg/day, po treated for 3 days measured on day 6
Plasmodium berghei [20] = assay: Antimalarial activity Plasmodium berghei KBG-173 infected in Swiss(CD-1) mouse assessed as survival at 2 mg/kg, po pretreated 1 day before infection measured on day 30; format: functional, organism-based; design: dose 2 mg/kg; in short: as §2
Plasmodium berghei [21] = assay: Antimalarial activity Plasmodium berghei KBG-173 infected in Swiss(CD-1) mouse assessed as increase in mean survival time over control at 2 mg/kg, po pretreated 1 day before infection
Plasmodium berghei [22] = assay: Antimalarial activity against Plasmodium berghei KBG-173 infected in Swiss(CD-1) mouse assessed as mean survival time at 1 mg/kg/day, po treated for 3 days; format: functional; in short: as §4
Leishmania donovani [23] = assay: Antileishmanial activity against Leishmania donovani HU3 infected in mouse assessed as inhibition of parasites in liver at 10 mg/kg/day, po treated for 5 days administered 7 days postinfection measured after 14 days post-infection; format: functional; in short: as §3
Mus musculus = assay: Toxicity in Leishmania donovani HU3 infected mouse at 100 mg/kg/day, po treated for 5 days administered 7 days postinfection; format: organism-based; design: route oral; settings: in vivo; in short: as §3
Plasmodium berghei [24] = assay: Antimalarial activity against Plasmodium berghei KBG-173 infected in Swiss(CD-1) mouse assessed as mean survival time at 0.25 mg/kg/day, po treated for 3 days; format: functional; in short: as §4
Canis familiaris [25] = assay: Toxicity in Beagle dog assessed as increase in methemoglobin level at 1.91 mg/kg/day, po after 6 days; format: organism-based, Canis lupus familiaris; design: route oral; settings: in vivo, 144 h; in short: as §1
Plasmodium berghei [26] = assay: Antimalarial activity against Plasmodium berghei KBG-173 infected in Swiss(CD-1) mouse assessed as survival at 0.25 mg/kg/day, po treated for 3 days measured on day 34; format: functional, organism-based; in short: as §4
Plasmodium berghei [27] = assay: Antimalarial activity against Plasmodium berghei KBG-173 infected in Swiss(CD-1) mouse assessed as survival at 4 mg/kg/day, po treated for 3 days measured on day 34; format: functional, organism-based; in short: as §4
Canis familiaris [28] = assay: Toxicity in Beagle dog assessed as increase in methemoglobin level at 1.91 mg/kg/day, po; format: organism-based, Canis lupus familiaris; design: route oral; settings: in vivo; in short: as §1
Pneumocystis carinii [29] = assay: Antimicrobial activity against Pneumocystis carinii infected BALB/c mouse at 1 mg/kg/day, po after 21 days administered 4 weeks postinfection by Giemsa staining method; format: functional, organism-based; in short: as §5
Plasmodium berghei [30] = assay: Antimalarial activity Plasmodium berghei KBG-173 infected in Swiss(CD-1) mouse assessed as mean survival time at 2 mg/kg, po treated 1 day postinfection; format: functional; in short: as §2
Plasmodium berghei [31] = assay: Antimalarial activity against Plasmodium berghei KBG-173 infected in Swiss(CD-1) mouse assessed as survival at 1 mg/kg/day, po treated for 3 days measured on day 34; format: functional, organism-based; in short: as §4
Pneumocystis carinii [32] = assay: Antimicrobial activity against Pneumocystis carinii infected BALB/c mouse at 5 mg/kg/day, po after 21 days administered 4 weeks postinfection by Giemsa staining method; format: functional, organism-based; in short: as §5
Plasmodium berghei [33] = assay: Antimalarial activity Plasmodium berghei KBG-173 infected in Swiss(CD-1) mouse assessed as survival at 2 mg/kg, po pretreated 2 days before infection measured on day 30; format: functional, organism-based; design: dose 2 mg/kg; in short: as §2

COc1cc(N[C@@H](C)CCCN)c2nccc(C)c2c1Oc1ccc(Cl)c(Cl)c1.O=C(O)CCC(=O)O
Activity (Canis familiaris [1]): Toxic | Activity (Plasmodium berghei [2]): Active | inhibition in vivo at 0.4 mg/kg/day (Leishmania donovani [3]): 41.2% | MST (Plasmodium berghei [4]): 11 days | Activity (Canis familiaris [5]): Toxic | MST (Plasmodium berghei [6]): 1.2 days | MST (Plasmodium berghei [7]): 3.4 days | Activity (Pneumocystis carinii [8]): Active | Activity (Pneumocystis carinii [9]): Active | MST (Plasmodium berghei [10]): 0 days | inhibition in vivo at 5 mg/kg/day (Leishmania donovani [11]): 65% | Activity (Plasmodium berghei [12]): 27.4% | Activity (Pneumocystis carinii [13]): Active | Activity (Plasmodium berghei [14]): 1.1% | Activity (Plasmodium berghei [15]): Active | Activity (Plasmodium berghei [16]): Active | MST (Plasmodium berghei [17]): 0 days | Activity (Pneumocystis carinii [18]): Active | Activity (Plasmodium berghei [19]): 28.2% | Activity (Plasmodium berghei [20]): Active | ΔMST (Plasmodium berghei [21]): 0.6 days | MST (Plasmodium berghei [22]): 6 days | inhibition in vivo at 10 mg/kg/day (Leishmania donovani [23]): 99.6% | Activity (Mus musculus): Toxic | MST (Plasmodium berghei [24]): 0 days | Activity (Canis familiaris [25]): Toxic | Activity (Plasmodium berghei [26]): Active | Activity (Plasmodium berghei [27]): Active | Activity (Canis familiaris [28]): Toxic | Activity (Pneumocystis carinii [29]): Active | MST (Plasmodium berghei [30]): 0 days | Activity (Plasmodium berghei [31]): Active | Activity (Pneumocystis carinii [32]): Active | Activity (Plasmodium berghei [33]): Active
